Test system: T1, A0A140T8K0
T1 sequence (whole entry): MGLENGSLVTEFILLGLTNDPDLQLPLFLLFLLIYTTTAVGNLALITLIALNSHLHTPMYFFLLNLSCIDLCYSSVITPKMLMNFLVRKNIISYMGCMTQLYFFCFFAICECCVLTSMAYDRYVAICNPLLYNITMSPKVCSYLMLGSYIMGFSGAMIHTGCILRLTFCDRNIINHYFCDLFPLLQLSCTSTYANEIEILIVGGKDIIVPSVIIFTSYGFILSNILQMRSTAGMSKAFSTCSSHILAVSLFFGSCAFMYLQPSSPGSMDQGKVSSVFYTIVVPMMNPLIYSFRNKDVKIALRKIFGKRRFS
Conditions: stereoisomer not certain
In short: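 Transient luciferase assays in mammalian cell lines were common, though methods varied by source. The values come from published papers and their supplementary material, with extra details from the original authors when needed. Responsive refers to a measured signal the original authors judged statistically different from baseline, and non-responsive (inactive) to the remainder.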
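Further: active if original authors judged signal statistically different from baseline.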

Odorant receptor agonist call, inactive:
CC(=O)OCCc1ccccc1
OCCc1ccccc1
CCCCCCCCCC=CC=O
CCCCCC=CCCC=O
CSSSC
CC(=O)OC1(C)CCC23CC1C(C)(C)C2CCC3C (centres undefined)
CCCCCCC(C=O)=Cc1ccccc1
CCCC(C)C(=O)OCC (centres undefined)
CCCCCOC(=O)CCC
CC(C)=CCCC(C)=CCOC(=O)C(C)C
Cc1c(C)c(C)c(C=O)c(C)c1C
CCOC(=O)C(C)CC (centres undefined)
Cc1ccc(OC(=O)C(C)C)cc1
CCCCCOC(=O)CC
COC(OC)c1ccccc1
CCCCCCCCCCCO
Cc1ccc2c(c1)OCC(=O)CO2
CC(=O)OCc1ccc2c(c1)OCO2
CC1CCC(C(C)C)C(=O)C1 (centres undefined)
CCN(CC)CC
CCCO
C=C1C2CCC(C2)C1(C)C (centres undefined)
O=C(O)CCCCCBr
CCCCCCCOC(=O)C(C)C
Cc1ccc(C(C)C)c(O)c1
CCc1ccc(O)cc1
CC(=O)C=CC1=C(C)CCCC1(C)C
C=C(C)C1CCC(C)C(O)C1 (centres undefined)
CCC(C)O (centres undefined)
Cc1ccc(C(C)C)cc1
CCCCCC(C)O (centres undefined)
OCCCCCCCCCO
C=CC(=C)CCC=C(C)C
CCC=CCCC=CC=O
C=C(C)C1CCC2(C)OC2C1 (centres undefined)
C1CCOC1
CCCCCCCCCCOC(C)=O
CCSSCC
CC1CC=CCCCCCCCCCC(=O)C1 (centres undefined)
